From ChEMBL document CHEMBL4831496, “Noncovalent EGFR T790M/L858R inhibitors based on diphenylpyrimidine scaffold: Design, synthesis, and bioactivity evaluation for the treatment of NSCLC” (Eur J Med Chem, 2021)

Assays:
[1] = target: Epidermal growth factor receptor (Homo sapiens, UniProt P00533); test: Inhibition of wild type EGFR (unknown origin) measured after 60 mins by ADP-Glo kinase based luminescence assay
NCI-H1975 = test: Antiproliferative activity against human NCI-H1975 cells harboring EGFR L858R/T790M mutant assessed as reduction in cell viability incubated for 72 hrs by CCK8 assay; type: functional, cell-based; settings: NCI-H1975, 72 h
How it was run: (§1)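 Cells kept as monolayers at 37 °C, 5% CO2, seeded 3000-4000/well for 12 h, then exposed to compounds for 72 h. CCK-8 added for 1-2 h at 37 °C, absorbance read at 450 nm. Each dose run in triplicate, experiment repeated at least three times. IC50 taken from dose-response curves.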

[2] = target: Epidermal growth factor receptor (Homo sapiens, UniProt P00533, L858R/T790M); test: Inhibition of EGFR L858R/T790M double mutant (unknown origin) measured after 60 mins by ADP-Glo kinase based luminescence assay
Epidermal growth factor receptor (Homo sapiens, UniProt P00533, L858R/T790M), sequence (P00533 25-1210 T790M/L858R limits assumed): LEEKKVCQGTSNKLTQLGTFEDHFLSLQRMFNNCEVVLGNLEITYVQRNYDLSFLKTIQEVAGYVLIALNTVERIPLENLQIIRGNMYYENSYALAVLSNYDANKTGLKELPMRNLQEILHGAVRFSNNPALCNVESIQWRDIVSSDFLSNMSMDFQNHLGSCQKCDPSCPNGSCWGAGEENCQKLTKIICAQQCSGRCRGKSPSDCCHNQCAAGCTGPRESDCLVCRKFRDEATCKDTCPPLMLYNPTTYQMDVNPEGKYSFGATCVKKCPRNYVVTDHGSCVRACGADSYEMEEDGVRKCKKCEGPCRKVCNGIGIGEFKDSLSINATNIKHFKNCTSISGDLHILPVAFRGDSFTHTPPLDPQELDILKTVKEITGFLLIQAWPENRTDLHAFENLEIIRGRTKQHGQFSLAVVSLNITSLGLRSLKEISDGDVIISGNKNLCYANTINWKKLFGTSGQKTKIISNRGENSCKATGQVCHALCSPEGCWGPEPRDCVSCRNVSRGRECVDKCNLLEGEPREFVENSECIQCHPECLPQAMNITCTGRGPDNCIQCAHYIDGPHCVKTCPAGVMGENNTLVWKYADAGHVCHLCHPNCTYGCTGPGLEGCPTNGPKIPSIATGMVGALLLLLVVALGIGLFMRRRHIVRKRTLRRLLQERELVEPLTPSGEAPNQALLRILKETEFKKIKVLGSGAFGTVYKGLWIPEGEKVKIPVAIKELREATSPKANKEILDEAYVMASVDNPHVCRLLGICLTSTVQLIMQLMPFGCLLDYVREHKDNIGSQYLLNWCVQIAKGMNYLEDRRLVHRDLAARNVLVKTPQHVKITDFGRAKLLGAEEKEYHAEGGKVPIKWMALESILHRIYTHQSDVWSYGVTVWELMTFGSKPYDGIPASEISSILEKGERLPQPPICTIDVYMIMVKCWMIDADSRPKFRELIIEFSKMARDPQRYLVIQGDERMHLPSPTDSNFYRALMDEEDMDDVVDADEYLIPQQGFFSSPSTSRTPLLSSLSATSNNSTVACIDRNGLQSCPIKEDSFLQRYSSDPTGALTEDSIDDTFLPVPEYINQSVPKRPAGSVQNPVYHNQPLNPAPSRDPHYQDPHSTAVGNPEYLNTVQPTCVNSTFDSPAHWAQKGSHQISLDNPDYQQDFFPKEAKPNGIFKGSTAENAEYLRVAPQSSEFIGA

L02 = test: Antiproliferative activity against human L02 cells assessed as reduction in cell viability incubated for 72 hrs by CCK8 assay; type: cell-based; settings: L02, 72 h
[3] = Cytotoxicity against human HBE cells assessed as reduction in cell viability incubated for 72 hrs by CCK8 assay; type: cell-based; how it was run: as §1
[4] = Selectivity index, ratio of IC50 for human A-431 cells harboring wild type EGFR (unknown origin) to IC50 for human NCI-H1975 cells harboring EGFR L858R/T790M mutant
A-431 = test: Cytotoxicity against human A-431 cells harboring wild type EGFR assessed as reduction in cell viability incubated for 72 hrs by CCK8 assay; type: cell-based; settings: A-431, 72 h; how it was run: as §1
NCI-H23 = test: Antiproliferative activity against human NCI-H23 cells harboring KRAS mutant assessed as reduction in cell viability incubated for 72 hrs by CCK8 assay; type: functional, cell-based; settings: NCI-H23, 72 h; how it was run: as §1
A549 = test: Antiproliferative activity against human A549 cells harboring KRAS G12S mutant assessed as reduction in cell viability incubated for 72 hrs by CCK8 assay; type: functional, cell-based; settings: A549, 72 h; how it was run: as §1
ASPC1 = test: Antiproliferative activity against human ASPC1 cells assessed as reduction in cell viability incubated for 72 hrs by CCK8 assay; type: functional, cell-based; settings: ASPC1, 72 h; how it was run: as §1

Epidermal growth factor receptor (Homo sapiens, UniProt P00533), sequence (P00533 whole entry): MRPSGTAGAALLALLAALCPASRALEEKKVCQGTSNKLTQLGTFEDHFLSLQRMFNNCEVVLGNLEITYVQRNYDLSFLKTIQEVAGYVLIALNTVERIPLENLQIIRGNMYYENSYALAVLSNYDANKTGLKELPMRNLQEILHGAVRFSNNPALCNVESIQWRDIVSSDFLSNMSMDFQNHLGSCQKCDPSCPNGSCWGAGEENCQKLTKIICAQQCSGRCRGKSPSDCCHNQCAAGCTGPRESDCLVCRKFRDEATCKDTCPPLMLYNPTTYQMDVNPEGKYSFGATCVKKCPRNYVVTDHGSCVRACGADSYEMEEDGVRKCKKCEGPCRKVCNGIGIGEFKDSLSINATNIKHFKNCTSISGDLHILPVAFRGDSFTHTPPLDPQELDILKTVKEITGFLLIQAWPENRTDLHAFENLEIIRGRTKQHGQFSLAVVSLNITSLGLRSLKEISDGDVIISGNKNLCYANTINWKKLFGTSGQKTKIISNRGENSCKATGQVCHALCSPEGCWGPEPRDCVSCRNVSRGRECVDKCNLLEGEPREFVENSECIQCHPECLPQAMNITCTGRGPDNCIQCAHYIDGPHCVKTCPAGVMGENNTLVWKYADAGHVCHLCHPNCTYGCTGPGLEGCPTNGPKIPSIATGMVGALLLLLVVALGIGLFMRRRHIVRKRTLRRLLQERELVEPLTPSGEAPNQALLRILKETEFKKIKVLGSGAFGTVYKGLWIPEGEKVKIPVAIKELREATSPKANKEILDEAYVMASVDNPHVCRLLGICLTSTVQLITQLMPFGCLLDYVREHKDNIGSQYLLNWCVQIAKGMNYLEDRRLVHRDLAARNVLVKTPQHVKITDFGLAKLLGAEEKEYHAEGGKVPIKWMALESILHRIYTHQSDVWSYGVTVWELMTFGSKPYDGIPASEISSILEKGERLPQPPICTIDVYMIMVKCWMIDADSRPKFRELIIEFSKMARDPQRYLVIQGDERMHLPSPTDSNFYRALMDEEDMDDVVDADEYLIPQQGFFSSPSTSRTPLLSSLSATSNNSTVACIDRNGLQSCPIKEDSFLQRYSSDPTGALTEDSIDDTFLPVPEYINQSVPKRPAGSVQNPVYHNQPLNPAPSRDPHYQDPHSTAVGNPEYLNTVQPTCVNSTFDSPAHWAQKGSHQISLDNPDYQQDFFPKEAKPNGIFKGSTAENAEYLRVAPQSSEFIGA

CCOC(=O)c1ccccc1Nc1nc(Nc2ccc(OCC(=O)N3CCOCC3)cc2)ncc1Cl
IC50 [1]: 32 nM | IC50 (NCI-H1975): 2900 nM | IC50 [2]: 0.245 nM | IC50 (L02): 30200 nM

CNC(=O)c1ccccc1Nc1nc(Nc2ccc(NC(=O)CN3CCOCC3)c(C)c2)ncc1Cl
IC50 (NCI-H1975): 333 nM | IC50 [2]: 3.89 nM

O=C(NO)c1ccccc1Nc1nc(Nc2ccc(N3CCOCC3)cc2)ncc1Cl
IC50 [3]: > 40000 nM | Ratio IC50 [4]: 14.46 | IC50 [1]: 169 nM | IC50 (NCI-H1975): 109 nM | IC50 [2]: 116 nM | IC50 (A-431): 1580 nM | IC50 (NCI-H23): 801 nM | IC50 (L02): 2190 nM | IC50 (A549): 109 nM | IC50 (ASPC1): 1410 nM

O=C(O)c1ccccc1Nc1nc(Nc2ccc(OCC(=O)N3CCOCC3)cc2)ncc1Cl
IC50 [1]: 81.4 nM | IC50 (NCI-H1975): > 10000 nM | IC50 [2]: 199 nM | IC50 (L02): 15500 nM

CNC(=O)c1ccccc1Nc1nc(Nc2ccc(N3CCC(C(=O)NO)CC3)cc2)ncc1Cl
IC50 [3]: 12600 nM | Ratio IC50 [4]: 0.39 | IC50 [1]: 119 nM | IC50 (NCI-H1975): 329 nM | IC50 [2]: 49.9 nM | IC50 (A-431): 127 nM | IC50 (NCI-H23): 1540 nM | IC50 (L02): 1730 nM | IC50 (A549): 329 nM | IC50 (ASPC1): 499 nM

CN1CCN(CCOc2ccc(Nc3ncc(Cl)c(Nc4ccccc4C(=O)NO)n3)cc2)CC1
IC50 [3]: 29800 nM | Ratio IC50 [4]: 0.84 | IC50 [1]: 0.763 nM | IC50 (NCI-H1975): 822 nM | IC50 [2]: 6.82 nM | IC50 (A-431): 692 nM | IC50 (NCI-H23): 642 nM | IC50 (L02): 1950 nM | IC50 (A549): 203 nM | IC50 (ASPC1): 244 nM

O=C(NO)c1ccccc1Nc1nc(Nc2ccc(OCCCN3CCOCC3)cc2)ncc1Cl
IC50 [3]: 26500 nM | Ratio IC50 [4]: 4.38 | IC50 [1]: 1.25 nM | IC50 (NCI-H1975): 321 nM | IC50 [2]: 64.8 nM | IC50 (A-431): 1400 nM | IC50 (NCI-H23): 665 nM | IC50 (L02): 1730 nM | IC50 (A549): 321 nM | IC50 (ASPC1): 1230 nM

O=C(NO)c1ccccc1Nc1nc(Nc2ccc(OCC(=O)N3CCOCC3)cc2)ncc1Cl
IC50 [3]: 20200 nM | Ratio IC50 [4]: 5.19 | IC50 [1]: 57.3 nM | IC50 (NCI-H1975): 129 nM | IC50 [2]: 16 nM | IC50 (A-431): 670 nM | IC50 (NCI-H23): 820 nM | IC50 (L02): 4810 nM | IC50 (A549): 129 nM | IC50 (ASPC1): 530 nM

CNC(=O)c1ccccc1Nc1nc(Nc2ccc(OCCCN3CCC(C(=O)NO)CC3)cc2)ncc1Cl
IC50 [3]: 8570 nM | Ratio IC50 [4]: 2.88 | IC50 [1]: 46.7 nM | IC50 (NCI-H1975): 156 nM | IC50 [2]: 45 nM | IC50 (A-431): 448 nM | IC50 (NCI-H23): 2110 nM | IC50 (L02): < 1250 nM | IC50 (A549): 156 nM | IC50 (ASPC1): < 156 nM

O=C(COc1ccc(Nc2ncc(Cl)c(Nc3ccccc3C(=O)NO)n2)cc1)NO
IC50 [3]: > 40000 nM | Ratio IC50 [4]: 1.86 | IC50 [1]: 50.2 nM | IC50 (NCI-H1975): 1110 nM | IC50 [2]: 65.4 nM | IC50 (A-431): 2060 nM | IC50 (NCI-H23): 6400 nM | IC50 (L02): 7870 nM | IC50 (A549): 1110 nM | IC50 (ASPC1): 1580 nM

CN1CCN(c2ccc(Nc3ncc(Cl)c(Nc4ccccc4C(=O)NO)n3)cc2)CC1
IC50 [3]: 22600 nM | Ratio IC50 [4]: >3.24 | IC50 [1]: 6.56 nM | IC50 (NCI-H1975): < 78.1 nM | IC50 [2]: 68.8 nM | IC50 (A-431): 253 nM | IC50 (NCI-H23): 217 nM | IC50 (L02): < 1250 nM | IC50 (A549): < 78 nM | IC50 (ASPC1): < 156 nM

O=C(CN1CCOCC1)Nc1ccc(Nc2ncc(Cl)c(Nc3ccccc3C(=O)NO)n2)cc1
IC50 [3]: > 40000 nM | Ratio IC50 [4]: 3.98 | IC50 [1]: 126 nM | IC50 (NCI-H1975): 385 nM | IC50 [2]: 113 nM | IC50 (A-431): 1530 nM | IC50 (NCI-H23): 1740 nM | IC50 (L02): 2110 nM | IC50 (A549): 385 nM | IC50 (ASPC1): 750 nM

CNC(=O)c1ccccc1Nc1nc(Nc2ccc(CN3CCC(C(=O)NO)CC3)cc2)ncc1Cl
IC50 [3]: 15900 nM | Ratio IC50 [4]: 4.72 | IC50 [1]: 1.09 nM | IC50 (NCI-H1975): 245 nM | IC50 [2]: 117 nM | IC50 (A-431): 1160 nM | IC50 (NCI-H23): 8420 nM | IC50 (L02): 1280 nM | IC50 (A549): 245 nM | IC50 (ASPC1): 374 nM

O=C(NO)c1ccccc1Nc1nc(Nc2ccc(CN3CCOCC3)cc2)ncc1Cl
IC50 [3]: 29100 nM | Ratio IC50 [4]: >31.08 | IC50 [1]: 4.5 nM | IC50 (NCI-H1975): < 78.1 nM | IC50 [2]: 98.8 nM | IC50 (A-431): 2430 nM | IC50 (NCI-H23): 554 nM | IC50 (L02): < 1250 nM | IC50 (A549): < 78 nM | IC50 (ASPC1): < 156 nM
